What was measured:
[1] = tested on: patients with ALK + NSCLC who are ALK inhibitor naive; details: first interim analysis, blinded independent review committee; cited from earlier work
[2] = cited from earlier work
[3] = cited from earlier work; remark: listed apart in the source
[4] = cited from earlier work; remark: listed apart in the source
[5] = tested on: native EML4-ALK; details: read-out: IC90 for inhibition of native EML4-ALK; cellular assays; cited from earlier work
[6] = cited from earlier work; remark: listed apart in the source
[7] = cited from earlier work; remark: listed apart in the source
[8] = tested on: patients with locally advanced or metastatic ALK-positive NSCLC; details: 180 mg qd with a 7-day lead-in at 90 mg qd; crizotinib-refractory patients; cited from earlier work
[9] = tested on: human plasma proteins; details: cited from earlier work
[10] = tested on: EML4-ALK mutants; details: read-out: IC90 range for EML4-ALK mutants; cellular assays; cited from earlier work
[11] = cited from earlier work; remark: listed apart in the source
[12] = cited from earlier work; remark: listed apart in the source
[13] = Population pharmacokinetic model; format: in vivo, human; details: for Variability in CL/F explained by albumin: albumin as covariate in the final model
Method in brief: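 Plasma measured by two validated LC/MS methods, combined range 0.1–2500 ng/mL. Inter-individual effects multivariate normal; residual error additive, proportional or mixed. Covariates tested on CL/F and V1/F in two steps. 1000 bootstrap replicates with replacement; 1000-replicate prediction-corrected VPC.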

[14] = single oral 180-mg radiolabeled dose, healthy volunteers

In the case of `COc1cc(N2CCC(N3CCN(C)CC3)CC2)ccc1Nc1ncc(Cl)c(Nc2ccccc2P(C)(C)=O)n1` [brigatinib], the 12-month event-free rate [1] is listed as 67%, the “Overall radiolabeled dose recovered as unchanged drug” value [2] is listed as “Approximately 50%” and the “Administered dose recovered in feces” value [2, 14] is listed as “approximately 65%”. For the same compound, the “Administered dose recovered in urine” value [2, 14] was about 25%, the “Unchanged brigatinib in feces” value [2, 14] was 41% and the “Unchanged brigatinib in urine” value [2, 14] was 86%. The Permeability [3] was “high”, the “Increase in unbound brigatinib systemic exposure (AUC0–∞), severe hepatic impairment (Child–Pugh C)” value [4] was “approximately 37%” and the IC90 [5] was 38 nM. For the same compound, the “Increase in unbound AUC0–∞, severe renal impairment vs normal renal function” value [6] was “approximately twofold”, the “Decrease in maximum plasma concentration following a high-fat meal” value [7] was 13% and the “Effect of a high-fat meal on AUC” value [7] was “without a corresponding decrease in AUC”. For the same compound, the Median progression-free survival [8] was 16.7 months, the “Bound to human plasma proteins” value [9] was “approximately 90%” and the IC90 [10] was 22 to 762 nM. For the same compound, the Solubility [11] was “high”, the “Enzymes metabolizing the remainder to inactive or minor metabolites” value [12] was “primarily by cytochrome P450 (CYP) 3A and CYP2C8” and the Oral bioavailability [12] was “orally bioavailable”. The “Variability in CL/F explained by albumin” value [13] was “approximately 5%”, the “Variability in CL/F explained by albumin” value ([13]; listed as Brigatinib) was “Albumin was included as a covariate on apparent clearance in the final population pharmacokinetic model, explaining approximately 5% of variability in apparent clearance” and the “Albumin covariate effect on CL/F, bootstrap median (2.5th to 97.5th percentile)” value ([13]; bootstrap of 1000 replicates) was 0.656 (0.474–0.849). For the same compound, the “CL/F, bootstrap median (2.5th to 97.5th percentile)” value ([13]; bootstrap of 1000 replicates) was 10.6 (10.2–11.1) L/h, the “Mean transit time, bootstrap median (2.5th to 97.5th percentile)” value ([13]; bootstrap of 1000 replicates) was 0.9 (0.8–1.0) h and the “Q1/F, bootstrap median (2.5th to 97.5th percentile)” value ([13]; bootstrap of 1000 replicates) was 12.8 (10.5–16.2) L/h. The “Q2/F, bootstrap median (2.5th to 97.5th percentile)” value ([13]; bootstrap of 1000 replicates) was 2.46 (1.09–4.76) L/h, the “V1/F, bootstrap median (2.5th to 97.5th percentile)” value ([13]; bootstrap of 1000 replicates) was 208 (193–219) L and the “V2/F, bootstrap median (2.5th to 97.5th percentile)” value ([13]; bootstrap of 1000 replicates) was 118 (83.6–147) L. The “V3/F, bootstrap median (2.5th to 97.5th percentile)” value ([13]; bootstrap of 1000 replicates) was 82.3 (57.6–112) L, the “No. of transit compartments, bootstrap median” value ([13]; bootstrap of 1000 replicates, fixed) was 2.35 (–) and the “Inter-individual variability of mean transit time, % (% CV)” value ([13]; final population PK model) was 59 (7.5) %. The “Mean transit time, model estimate (% CV)” value ([13]; final population PK model) was 0.9 (3.6) h, the “No. of transit compartments, model estimate” value ([13]; final population PK model, fixed at the population estimate) was 2.35 and the “Mean transit time, model estimate (% CV)” value ([13]; final population PK model, listed as Brigatinib) was 0.9 h. The “Higher CL/F at 95th percentile of albumin vs median albumin” value ([13]; predicted, higher than a patient with the median albumin value) was about 20% and the “Lower CL/F at 5th percentile of albumin vs median albumin” value ([13]; predicted, lower than a patient with the median albumin value) was “approximately 22%”.

Source: paper PMC7862202 (Clinical Pharmacokinetics, 2020)
